Compound activity: PubChem, several laboratories
CSC inhib: blocks cancer stem cells; cancer stem cell-like cells viability, luminescence; 1.1% of 300,000 active; inhibition, % at 7.5 µM; AID 2717; in the data active means inhibition above about 75%; tested in HMLE shEcad cells
T cruzi repl: T. cruzi replication inhibition; 1.4% of 300,000 active; T. cruzi beta-gal in NIH3T3, luminescence, 90 h; inhibition, % (test concentration not listed); AID 1885;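 active means mean inhibition across valid replicates above about 55%, limit read from the data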;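 further: signal also drops with host cell toxicity which is not excluded here; 0% = plate median of DMSO wells and 100% = zero luminescence signal; higher percent means less beta-gal luminescence so fewer parasites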
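Material: NIH/3T3 host cells with β-galactosidase reporter T. cruzi; Input: 5,000 host fibroblasts per well; Medium: DMEM, 2% fetal bovine serum; Compound: 50 nL DMSO compound solution per well; Schedule: 3 h host attachment, then at least 90 h co-culture; Detection: luminescent β-galactosidase signal after 60 min lysis.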
Mdm2-MdmX inh: human Mdm2/MdmX binding inhibition; 3% of 330,000 active; inhibition, % at 8 µM; SaOS-2 split-luciferase Mdm2/MdmX complementation, luminescence; AID 485346; O15151+Q00987;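 active means inhibition of at least 50% at 8 µM in the primary screen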
Target sequence (O15151 whole entry, looked up): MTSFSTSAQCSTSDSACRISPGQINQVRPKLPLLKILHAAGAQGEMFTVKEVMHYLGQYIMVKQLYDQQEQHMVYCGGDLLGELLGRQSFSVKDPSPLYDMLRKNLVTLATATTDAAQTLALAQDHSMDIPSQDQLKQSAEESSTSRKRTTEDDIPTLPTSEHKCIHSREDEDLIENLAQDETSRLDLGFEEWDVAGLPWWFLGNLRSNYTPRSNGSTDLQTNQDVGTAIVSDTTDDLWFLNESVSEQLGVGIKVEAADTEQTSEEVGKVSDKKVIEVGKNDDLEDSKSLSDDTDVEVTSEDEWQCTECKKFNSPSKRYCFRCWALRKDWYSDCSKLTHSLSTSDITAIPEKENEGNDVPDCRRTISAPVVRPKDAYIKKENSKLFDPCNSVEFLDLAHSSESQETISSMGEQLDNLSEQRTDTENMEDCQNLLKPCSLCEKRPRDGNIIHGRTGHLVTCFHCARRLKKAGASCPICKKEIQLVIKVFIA
Target sequence (Q00987 whole entry, looked up): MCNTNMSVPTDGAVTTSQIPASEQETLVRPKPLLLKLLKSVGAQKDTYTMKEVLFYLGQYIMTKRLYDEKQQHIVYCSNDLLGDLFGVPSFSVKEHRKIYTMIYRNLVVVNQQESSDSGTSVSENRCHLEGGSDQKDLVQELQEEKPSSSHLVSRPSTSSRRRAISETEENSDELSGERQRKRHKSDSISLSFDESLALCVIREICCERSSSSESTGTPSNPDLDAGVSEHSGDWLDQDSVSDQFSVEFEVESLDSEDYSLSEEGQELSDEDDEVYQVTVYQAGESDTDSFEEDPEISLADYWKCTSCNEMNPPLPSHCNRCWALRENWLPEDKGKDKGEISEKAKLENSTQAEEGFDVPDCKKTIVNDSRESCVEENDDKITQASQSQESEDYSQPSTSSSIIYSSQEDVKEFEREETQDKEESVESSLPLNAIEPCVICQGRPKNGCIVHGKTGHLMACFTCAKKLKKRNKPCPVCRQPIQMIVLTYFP
SKKanGAS inh: inhibitors of SKKanGAS S. pyogenes growth in kanamycin (SK-promoter or general growth effect); 1.3% of 300,000 active; AID 1662; BacTiter-Glo, 6 h; inhibition, % at 7.5 µM;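 active means mean replicate score, as percent of positive control median, at least 50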;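 further: strain carries kanamycin resistance gene driven by streptokinase promoter and grows in 40 µg/ml kanamycin; loss of luminescence reflects streptokinase promoter inhibition or plain growth inhibition; 0% = median of DMSO wells and 100% = positive control at its reference dose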
aSyn 5UTR inh: 5' untranslated region of α-synuclein, MLPCN primary screen | alpha-synuclein 5'UTR reporter, inhibitor activity | inhibition, % (tested at 7.5 µM) | 0.82% of 300,000 active; in the data active means inhibition above about 60%;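 further: H4 neuroglioblastoma cells stably carrying SNCA 5'UTR luciferase fusion; 0% = DMSO wells and 100% = positive control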
Mdm2-MdmX conf: confirmation of human Mdm2/MdmX interaction inhibitors. shares compounds with Mdm2-MdmX inh. Mdm2-MdmX binding, luminescent assay. inhibition, % at 8 µM. 55% of 10,000 active. AID 489028; in the data active means inhibition above about 40%
FLuc counter: full-length luciferase inhibition in Mdm2/MdmX counter-screen; AID 504607; inhibition, % at 8 µM; SaOS-2 full-length luciferase counterscreen, luminescence; 77% of 6,200 active; shares compounds with Mdm2-MdmX inh;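 active means mean inhibition at 8 µM reaching about 37%, which flags the compound as non-specific, limit read from the data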;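 further: p53-null SaOS-2 cells with luciferase driven by a doxycycline-inducible promoter; compound on cells about two nights before reading with doxycycline added after day one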
* hit, by the source's call; ? = inconclusive; / = no result shown. A selection: hits, their analogues and other compounds. The true share with any hit is near 5.4%.

SMILES	CSC inhib	T cruzi repl	Mdm2-MdmX inh	SKKanGAS inh	aSyn 5UTR inh	Mdm2-MdmX conf	FLuc counter
COCCSc1nnc(NC(=O)C2CC(=O)N(C3CCCC3)C2)s1 (stereo not given)	/	-7	-10	3	19	/	/
Cc1ccc(N(C)S(=O)(=O)c2ccc(-c3cnc(C4CC4)o3)cc2)cc1	72	11	61*	7	84*	55*	79*
CCN1CCc2c(sc(NC(=O)c3cc4ccccc4cc3OC)c2C(N)=O)C1	24	58*	100*	9	34	18	/
CC(=O)Nc1nonc1-c1nc2ccccc2n1Cc1ccccc1	45	9	70*	10	45	66*	118*
COc1coc(C(O)C[N+](=O)[O-])cc1=O (stereo not given)	-14	-17	-25	-7	-5	/	/
Cc1[nH]c2ccccc2c1/C=N/NC(=O)C1CC1(c1ccccc1)c1ccccc1 (stereo not given)	116*	33	65*	55*	-7	48*	89*
CCCCN(CC)C(=O)Cn1cnc2ccc(S(=O)(=O)N3CCC(C)CC3)cc2c1=O	2	23	1	-8	5	/	/
O=C(Cc1sc(-c2ccccc2Cl)nc1-c1ccccc1)Nc1ccccc1	3	-3	72*	-2	-13	25	/
COc1ccc(/C=c2\s/c(=C(/C#N)C(=O)NCc3ccco3)n(-c3ccccc3)c2=O)cc1	4	-4	68*	-7	5	-1	/
CS(=O)(=O)c1ncc(Cl)c(C(=O)Nc2ccc(OC(F)F)cc2)n1	135*	55*	92*	-24	-49	100*	52*
Cc1nc(C(=O)NCCC(C)C)sc1C1(C)CC(c2cccc([N+](=O)[O-])c2)=NO1 (stereo not given)	/	34	47	6	21	/	/
CC(=O)C1=C(C)NC(SCC(=O)c2ccc(Cl)cc2)=C(C#N)C1c1ccco1 (stereo not given)	3	32	-20	41	-16	/	/
Cc1ccc(C(=O)C(C(=O)/C=C/c2ccccc2)=C2SCCCS2)cc1	?	59*	98*	-2	-102	90*	54*
O=[N+]([O-])c1ccc(/C=N/Nc2ccnc3cc(Cl)ccc23)o1	15	23	18	?	-49	/	/
